Experiment [1] relates to Mus musculus. Briefly: Antiobesity activity in C57BL/6 mouse assessed as inhibition of food intake at 5.6 mg/kg, ip measured after 2 to 12 hrs relative to vehicle-treated control. The experiment is classed as functional. The note with it: C57BL/6, ip, route intraperitoneal. In short, it runs like this: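 Male C57BL/6 mice acclimated 1 week (23 ± 3 °C, 50 ± 20% humidity), fasted 24 h, then given intraperitoneal vehicle or drug. Food intake measured over intervals of 2, 6 and 12 h and compared with vehicle control.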

Experiment [2] addresses D(2) dopamine receptor (Homo sapiens, UniProt P14416). As to the kind of experiment: Displacement of [3H]-methylspiperone from dopamine D2L receptor (unknown origin) after 60 mins. In short, it runs like this:
(§1)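 Receptor membranes incubated at 27 °C, 60 min for D2L and 30 min for D3, with [3H]methylspiperone (0.2 nM for D2L, 0.25 nM for D3) and test compound at a range of concentrations. Buffer was 50 mM Tris-HCl pH 7.4, 10 mM MgCl2, 1 mM EDTA, 120 mM NaCl. Nonspecific binding defined with haloperidol (D2) or GR103691 (D3). IC50 obtained by nonlinear regression.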

Experiment [3] addresses 5-hydroxytryptamine receptor 7 (Homo sapiens, UniProt P34969). As to the kind of experiment: Displacement of [3H]-LSD from human recombinant 5HT-7 receptor expressed in CHOK1 cell membranes after 120 mins. On the set-up: species or system CHO-K1. In short, it runs like this: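 CHO-K1 membranes expressing human 5-HT7 incubated with 3 nM [3H]LSD for 120 min at 27 °C in 50 mM Tris-HCl pH 7.4, 10 mM MgSO4, 0.5 mM EDTA. Filtered on glass-fiber filters presoaked in 0.3% PEI. Methiothepin defined nonspecific binding.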
(In general: Loss of bound radioactivity is the signal in a displacement assay; it reports binding, not function.)

Experiment [4] deals with 5-hydroxytryptamine receptor 6 (Homo sapiens, UniProt P50406). Briefly: Displacement of [3H]-LSD from human recombinant 5HT-6 receptor expressed in CHOK1 cell membranes after 60 mins. The arrangement: species or system CHO-K1. In short, it runs like this:
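CHO-K1 membranes expressing human 5-HT6 incubated with 1 nM [3H]LSD for 60 min at 27 °C in 50 mM Tris-HCl pH 7.4 containing 4 mM CaCl2 and 0.1% ascorbic acid. Terminated by filtration on glass-fiber filters presoaked in 0.5% PEI. Methiothepin defined nonspecific binding.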

The target in experiment [5] is T1, Alpha-1A adrenergic receptor (Homo sapiens, UniProt P35348).
T1 sequence (P35348 whole entry): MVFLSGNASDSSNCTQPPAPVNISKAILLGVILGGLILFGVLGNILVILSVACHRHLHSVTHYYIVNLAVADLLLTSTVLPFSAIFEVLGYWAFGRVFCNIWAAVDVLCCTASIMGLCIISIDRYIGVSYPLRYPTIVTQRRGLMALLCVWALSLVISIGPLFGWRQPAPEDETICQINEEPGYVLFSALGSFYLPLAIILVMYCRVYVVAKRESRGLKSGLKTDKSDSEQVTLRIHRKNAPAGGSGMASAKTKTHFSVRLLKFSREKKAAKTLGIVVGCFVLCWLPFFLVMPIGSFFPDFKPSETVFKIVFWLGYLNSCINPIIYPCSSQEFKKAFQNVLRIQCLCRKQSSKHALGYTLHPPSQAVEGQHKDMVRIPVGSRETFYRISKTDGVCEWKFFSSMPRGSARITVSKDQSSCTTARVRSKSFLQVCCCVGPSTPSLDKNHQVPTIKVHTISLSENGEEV
As to the kind of experiment: Binding affinity to adrenergic alpha1A receptor (unknown origin).

Experiment [6] deals with T2, Alpha-2A adrenergic receptor (Homo sapiens, UniProt P08913).
T2 sequence (P08913 whole entry): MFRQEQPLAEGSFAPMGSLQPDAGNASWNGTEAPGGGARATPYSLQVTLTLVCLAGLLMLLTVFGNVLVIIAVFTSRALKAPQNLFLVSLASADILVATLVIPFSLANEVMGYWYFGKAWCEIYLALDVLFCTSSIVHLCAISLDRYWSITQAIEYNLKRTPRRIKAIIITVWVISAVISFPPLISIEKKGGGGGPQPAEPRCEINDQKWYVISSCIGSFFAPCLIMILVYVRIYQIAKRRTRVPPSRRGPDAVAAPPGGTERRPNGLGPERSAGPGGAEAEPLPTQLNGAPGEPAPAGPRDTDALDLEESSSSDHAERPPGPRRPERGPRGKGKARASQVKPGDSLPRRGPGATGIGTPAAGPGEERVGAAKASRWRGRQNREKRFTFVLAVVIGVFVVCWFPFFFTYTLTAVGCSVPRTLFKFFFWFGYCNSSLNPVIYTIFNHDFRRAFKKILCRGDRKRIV
Briefly: Binding affinity to adrenergic alpha2A receptor (unknown origin).

For experiment [7], the system named is Mus musculus. As to the kind of experiment: Antiobesity activity in C57BL/6 mouse assessed as inhibition of body weight gain at 50 mg/kg, ip measured after 2 to 12 hrs relative to vehicle-treated control. The experiment is classed as functional. The conditions noted are these: C57BL/6, ip, route intraperitoneal.
Experiment [8] has as its target D(3) dopamine receptor (Homo sapiens, UniProt P35462). As to the kind of experiment: Displacement of [3H]-methylspiperone from dopamine D3 receptor (unknown origin) after 30 mins. In short, it runs like this: as §1
The target of experiment [9] is T3, 5-hydroxytryptamine receptor 1A (Homo sapiens, UniProt P08908).
T3 sequence (P08908 whole entry): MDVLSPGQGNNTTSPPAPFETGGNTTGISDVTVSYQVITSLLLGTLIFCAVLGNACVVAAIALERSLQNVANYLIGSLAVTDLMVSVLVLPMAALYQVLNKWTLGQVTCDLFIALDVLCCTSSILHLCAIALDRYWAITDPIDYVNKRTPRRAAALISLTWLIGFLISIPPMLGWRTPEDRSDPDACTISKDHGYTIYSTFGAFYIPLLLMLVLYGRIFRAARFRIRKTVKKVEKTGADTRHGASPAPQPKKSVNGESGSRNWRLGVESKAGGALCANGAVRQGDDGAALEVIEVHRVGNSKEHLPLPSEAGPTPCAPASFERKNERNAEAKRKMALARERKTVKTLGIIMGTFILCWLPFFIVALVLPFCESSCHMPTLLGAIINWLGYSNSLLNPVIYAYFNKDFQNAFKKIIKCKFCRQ
As to the kind of experiment: Displacement from [3H]8-OH-DPAT from human recombinant 5HT-1A receptor expressed in HEK293 cells after 120 mins. The experiment is classed as cell-based. In short, it runs like this: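 Membranes from HEK293-EBNA cells stably expressing recombinant human 5-HT1A. Incubated with 2 nM [3H]8-OH-DPAT and test compound at a range of concentrations in 50 mM Tris-HCl pH 7.4 with 5 mM MgSO4.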

Experiment [10] is filed under the species Homo sapiens. As to the kind of experiment: Selectivity ratio of IC50 for human recombinant 5HT-2B receptor to IC50 for human recombinant 5HT-2C receptor.
The target in experiment [11] is T4, 5-hydroxytryptamine receptor 2C (Homo sapiens, UniProt P28335).
T4 sequence (P28335 whole entry): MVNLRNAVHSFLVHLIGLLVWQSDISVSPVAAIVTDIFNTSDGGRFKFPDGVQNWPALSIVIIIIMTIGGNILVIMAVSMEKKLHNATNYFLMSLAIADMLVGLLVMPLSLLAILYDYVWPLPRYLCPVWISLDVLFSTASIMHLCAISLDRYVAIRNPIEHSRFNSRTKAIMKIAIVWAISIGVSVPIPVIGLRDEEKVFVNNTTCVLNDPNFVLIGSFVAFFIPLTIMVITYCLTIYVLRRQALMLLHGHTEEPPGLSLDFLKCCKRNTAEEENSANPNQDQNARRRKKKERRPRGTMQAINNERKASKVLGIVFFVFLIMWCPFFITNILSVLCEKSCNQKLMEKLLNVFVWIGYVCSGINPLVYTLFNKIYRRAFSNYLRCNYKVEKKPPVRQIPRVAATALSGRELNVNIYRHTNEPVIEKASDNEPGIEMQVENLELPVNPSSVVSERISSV
Briefly: Displacement of [3H]-mesulergine from human recombinant 5HT-2C receptor expressed in CHOK1 cell membranes after 30 mins. The arrangement: species or system CHO-K1. An outline of the steps: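 Frozen CHO-K1 membranes expressing recombinant human 5-HT2C incubated with 1 nM [3H]mesulergine in 50 mM Tris-HCl pH 7.4 containing 0.1% ascorbic acid and pargyline. Mianserin defined nonspecific binding.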

The test system of experiment [12] is Mus musculus. Briefly: Antiobesity activity in C57BL/6 mouse assessed as inhibition of food intake at 50 mg/kg, ip measured after 2 to 12 hrs relative to vehicle-treated control. In kind it is functional. The conditions noted are these: C57BL/6, ip, route intraperitoneal. An outline of the steps:
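Male mice were acclimated 1 week at 23 ± 3 °C and 50 ± 20% humidity, then fasted 24 h. They were dosed once intraperitoneally with vehicle or compound: 50 mg/kg in C57BL/6, or 12.5, 25 or 50 mg/kg in B6.V-Lep^ob/J. Food intake was measured at 2, 6 and 12 h versus vehicle control.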

In experiment [13] the target is 5-hydroxytryptamine receptor 2B (Homo sapiens, UniProt P41595). As to the kind of experiment: Displacement of […] from human recombinant 5HT-2B receptor.
Chain of 5-hydroxytryptamine receptor 2B (P41595 whole entry): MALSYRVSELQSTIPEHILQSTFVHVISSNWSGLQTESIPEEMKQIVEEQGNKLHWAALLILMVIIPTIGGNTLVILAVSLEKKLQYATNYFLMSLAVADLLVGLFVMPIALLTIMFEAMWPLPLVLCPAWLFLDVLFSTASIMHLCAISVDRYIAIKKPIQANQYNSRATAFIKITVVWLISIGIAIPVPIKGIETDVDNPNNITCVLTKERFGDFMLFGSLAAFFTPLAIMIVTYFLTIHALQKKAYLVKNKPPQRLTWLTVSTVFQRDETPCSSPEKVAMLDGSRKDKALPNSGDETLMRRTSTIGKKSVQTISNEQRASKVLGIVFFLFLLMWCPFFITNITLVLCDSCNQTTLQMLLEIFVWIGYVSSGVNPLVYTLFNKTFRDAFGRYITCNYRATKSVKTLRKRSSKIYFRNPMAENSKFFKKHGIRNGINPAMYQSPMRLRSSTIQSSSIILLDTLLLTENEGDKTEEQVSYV
Experiment [14] is filed under the species Homo sapiens. As to the kind of experiment: Selectivity ratio of IC50 for human recombinant 5HT-2B receptor to IC50 for human recombinant 5HT-2A receptor.
Experiment [15] can be described thus: Displacement of [3H]-YM-09151-2 from cloned dopamine D4.2 receptor (unknown origin) expressed in Sf9 cells after 60 mins. The arrangement: species or system Homo sapiens. An outline of the steps: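 Sf9 membranes with cloned D4.2 receptor incubated with 0.2 nM [3H]YM-09151-2 for 60 min at 27 °C in 50 mM Tris-HCl pH 7.4, 5 mM MgCl2, 5 mM EDTA, 5 mM KCl, 1.5 mM CaCl2. Clozapine defined nonspecific binding. Filtered on glass-fiber filters presoaked in 0.3% PEI.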

For experiment [16], the target named is 5-hydroxytryptamine receptor 2A (Homo sapiens, UniProt P28223). As to the kind of experiment: Displacement of [3H]-ketanserin from human recombinant 5HT-2A receptor expressed in CHOK1 cell membranes after 60 mins. On the set-up: species or system CHO-K1. In short, it runs like this: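 Buffer was 50 mM Tris-HCl pH 7.4 with 5 mM CaCl2 and 0.1% ascorbic acid. Test compound added at a range of concentrations.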
Chain of 5-hydroxytryptamine receptor 2A (P28223 whole entry): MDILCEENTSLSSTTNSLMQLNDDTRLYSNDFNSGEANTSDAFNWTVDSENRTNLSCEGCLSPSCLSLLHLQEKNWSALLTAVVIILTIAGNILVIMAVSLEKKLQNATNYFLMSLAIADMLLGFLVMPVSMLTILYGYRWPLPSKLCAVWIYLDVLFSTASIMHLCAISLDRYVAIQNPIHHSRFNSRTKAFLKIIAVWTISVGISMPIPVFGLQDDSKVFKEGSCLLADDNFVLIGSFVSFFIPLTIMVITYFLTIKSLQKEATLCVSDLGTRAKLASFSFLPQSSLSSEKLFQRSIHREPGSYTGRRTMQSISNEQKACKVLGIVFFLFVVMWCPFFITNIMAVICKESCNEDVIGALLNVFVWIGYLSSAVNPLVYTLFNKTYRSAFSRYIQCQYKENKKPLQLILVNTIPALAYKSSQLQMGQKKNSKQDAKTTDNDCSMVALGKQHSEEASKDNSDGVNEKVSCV

The results in this text go back to ChEMBL document CHEMBL2390866, “Novel pyrimidoazepine analogs as serotonin 5-HT(2A) and 5-HT(2C) receptor ligands for the treatment of obesity” (Eur J Med Chem, 2013).

Chain of D(2) dopamine receptor (P14416 whole entry): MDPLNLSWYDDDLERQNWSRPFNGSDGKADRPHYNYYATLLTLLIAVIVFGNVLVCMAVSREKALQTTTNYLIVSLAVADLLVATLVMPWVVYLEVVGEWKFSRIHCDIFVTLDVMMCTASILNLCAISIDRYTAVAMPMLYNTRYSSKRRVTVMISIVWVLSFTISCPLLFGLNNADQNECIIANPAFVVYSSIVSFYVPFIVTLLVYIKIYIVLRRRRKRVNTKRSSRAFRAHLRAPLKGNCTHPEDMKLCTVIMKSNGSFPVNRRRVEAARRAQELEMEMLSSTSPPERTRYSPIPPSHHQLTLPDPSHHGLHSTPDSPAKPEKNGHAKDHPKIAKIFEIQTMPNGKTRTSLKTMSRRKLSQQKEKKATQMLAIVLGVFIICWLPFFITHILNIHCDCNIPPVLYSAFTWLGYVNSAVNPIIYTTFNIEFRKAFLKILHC
Chain of 5-hydroxytryptamine receptor 6 (P50406 whole entry): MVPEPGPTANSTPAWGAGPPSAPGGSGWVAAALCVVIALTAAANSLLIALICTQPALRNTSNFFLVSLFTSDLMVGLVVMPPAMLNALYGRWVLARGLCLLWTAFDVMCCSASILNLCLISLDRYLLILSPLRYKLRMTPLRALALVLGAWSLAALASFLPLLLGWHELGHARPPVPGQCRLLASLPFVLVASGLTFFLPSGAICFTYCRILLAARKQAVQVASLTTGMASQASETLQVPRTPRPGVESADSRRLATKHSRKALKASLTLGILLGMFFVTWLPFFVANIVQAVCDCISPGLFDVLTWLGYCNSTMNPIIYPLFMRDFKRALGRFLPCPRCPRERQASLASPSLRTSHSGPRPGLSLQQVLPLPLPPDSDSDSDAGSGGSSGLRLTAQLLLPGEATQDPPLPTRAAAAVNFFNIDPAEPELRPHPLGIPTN
Chain of D(3) dopamine receptor (P35462 whole entry): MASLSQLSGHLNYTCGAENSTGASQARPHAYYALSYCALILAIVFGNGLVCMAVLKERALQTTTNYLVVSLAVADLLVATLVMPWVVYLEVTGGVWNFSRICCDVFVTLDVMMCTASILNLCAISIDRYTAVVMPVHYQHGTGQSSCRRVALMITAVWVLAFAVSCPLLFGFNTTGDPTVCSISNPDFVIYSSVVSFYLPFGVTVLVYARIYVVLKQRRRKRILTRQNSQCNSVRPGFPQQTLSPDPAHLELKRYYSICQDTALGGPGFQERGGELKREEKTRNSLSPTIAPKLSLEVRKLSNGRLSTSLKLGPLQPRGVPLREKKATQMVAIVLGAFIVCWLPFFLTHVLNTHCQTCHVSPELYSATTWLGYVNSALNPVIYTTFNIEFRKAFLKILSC
Chain of 5-hydroxytryptamine receptor 7 (P34969 whole entry): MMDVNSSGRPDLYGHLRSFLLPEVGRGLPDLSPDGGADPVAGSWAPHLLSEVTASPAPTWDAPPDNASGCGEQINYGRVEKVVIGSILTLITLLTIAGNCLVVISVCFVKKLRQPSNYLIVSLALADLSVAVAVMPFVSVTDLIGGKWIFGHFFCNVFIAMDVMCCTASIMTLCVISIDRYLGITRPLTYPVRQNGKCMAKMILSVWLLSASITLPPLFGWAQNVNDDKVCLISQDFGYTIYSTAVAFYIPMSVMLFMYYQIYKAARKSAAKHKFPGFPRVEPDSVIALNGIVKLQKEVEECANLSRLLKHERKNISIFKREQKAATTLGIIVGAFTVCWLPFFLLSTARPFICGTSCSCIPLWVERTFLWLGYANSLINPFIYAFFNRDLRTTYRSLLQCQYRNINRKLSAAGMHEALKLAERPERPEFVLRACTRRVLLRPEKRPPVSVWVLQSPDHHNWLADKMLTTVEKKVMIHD

`Clc1cccc(N2CCNCC2)c1` [CHLOROPHENYLPIPERAZINE]: the inhibition in vivo at 5.6 mg/kg in experiment [1] came to 13.1%.
On to `c1ccc(Cc2nc3c(c(Nc4ccccc4)n2)CCNCC3)cc1`, for which the IC50 in [2] was 147 nM; in experiment [3], 1560 nM; in experiment [4], 36.8 nM; in experiment [5] it was 1390 nM; in [6], above 10000 nM; in [8], 272 nM. The IC50 was determined as 395 nM in experiment [9]; 1.98 nM in experiment [11]; 89 nM in experiment [13]; 112 nM in experiment [15]; 2.69 nM in experiment [16]. Besides, the inhibition in vivo at 50 mg/kg is 71.8% in experiment [7] and 64.2% in [12]. Moreover, the Ratio IC50 was determined as 44.9 in [10] and 33.1 in experiment [14].

As a reminder, the inhibition in vivo is the relative decrease from the control value, in per cent. As usually defined, the IC50 is the point on the concentration scale where inhibition reaches its midpoint.
